Bioassay records: PubChem BioAssay, several laboratories
SKKanGAS inh – S. pyogenes SKKanGAS growth inhibitors in kanamycin, primary screen, streptokinase expression inhibitor project, SKKanGAS strain, BacTiter-Glo luminescence; 6 h; inhibition, % at 7.5 µM; hit rate 1.3% among 300,000; AID 1662, 2009;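 active = mean replicate score, as percent of positive control median, at least 50; inconclusive = mean below 50 but one replicate at or above 50; inactive = mean and every replicate below 50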;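 note: strain carries kanamycin resistance gene driven by streptokinase promoter and grows in 40 µg/ml kanamycin; loss of luminescence reflects streptokinase promoter inhibition or plain growth inhibition; 0% = median of DMSO wells and 100% = positive control at its reference dose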
Lmaj promast – Leishmania major promastigote growth inhibition, primary screen | inhibition, % at 10 µM | hit rate 9% among 200,000 | Leishmania major promastigotes, resazurin fluorescence viability; in the data active = inhibition above about 50%;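 note: promastigotes grown with compound for 44 hours at 28 °C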
CSC inhib – cancer stem cell viability inhibitors, primary screen, luminescence. cancer stem cell-like cells viability. inhibition, % at 7.5 µM. hit rate 1.1% among 300,000; in the data active = inhibition above about 75%; inconclusive = no clear call, values can overlap the other calls; tested in HMLE shEcad cells
Beta cell apopt – inhibitors of cytokine-induced beta cell apoptosis, primary screen, luminescence; INS-1E cytokine-induced death, ATP luminescence, 48 h; percent of positive-control rescue, neutral wells zero; protection from apoptosis, % (test concentration not listed); hit rate 0.8% among 300,000; AID 435005, 2010;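 active = Every replicate reaches about 75%, or at least half do and their mean reaches it too, limit read from the data; inconclusive = At least half of replicates reach the limit but their mean does not; inactive = Under half of replicates reach the limit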;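 note: 0% = cytokine-treated negative control wells and 100% = positive control rescue; higher means more ATP so stronger rescue from cytokine killing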
T cruzi inh – inhibitors of intracellular T. cruzi growth, primary screen, luminescence, NIH3T3 host cells; T. cruzi beta-gal in NIH3T3, 90 h; inhibition, % (concentration not given with the values); hit rate 1.4% among 300,000;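 active = mean inhibition across valid replicates above about 55%, limit read from the data; inconclusive = mean below that limit but half or more replicates reach it; inactive = mean below it, under half of replicates reach it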;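 note: signal also drops with host cell toxicity which is not excluded here; 0% = plate median of DMSO wells and 100% = zero luminescence signal; higher percent means less beta-gal luminescence so fewer parasites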
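compound dosing = single 50 nL compound addition per well in DMSO | material = NIH/3T3 host cells with β-galactosidase reporter T. cruzi | input = 5,000 host fibroblasts per well | timing = ≥90 h infection period, 3 h prior cell attachment | read-out basis = percent inhibition of parasite-derived β-gal signal | detection = GalScreen β-gal luminescence, detergent lysis, 60 min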
Mdm2 MdmX PPI – inhibitors of human Mdm2-MdmX association, primary screen, cell-based, luminescence, split luciferase, SaOS-2, uHTS | Protein Mdm4 (Homo sapiens) + E3 ubiquitin-protein ligase Mdm2 (Homo sapiens), … | hit rate 3% among 330,000 | SaOS-2 split-luciferase Mdm2/MdmX complementation | inhibition, % at 8 µM | AID 485346, 2010;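 active = inhibition of at least 50% at 8 µM in the primary screen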
Mdm2 MdmX conf – Mdm2-MdmX complex disruptors, retested hits, confirmation, luminescence, single concentration | shares compounds with Mdm2 MdmX PPI | Mdm2-MdmX binding, luminescent assay | inhibition, % at 8 µM | hit rate 55% among 10,000 | AID 489028, 2010; in the data active = inhibition above about 40%
Full FLuc ctr – full-length luciferase signal inhibition, confirmation, counter-screen for Mdm2/MdmX interaction inhibitor project, cell-based, single concentration, SaOS-2; shares compounds with Mdm2 MdmX PPI; hit rate 77% among 6,200; SaOS-2 full-length luciferase counterscreen, luminescence; AID 504607, 2011; inhibition, % at 8 µM;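 active = mean inhibition at 8 µM reaching about 37%, which flags the compound as non-specific, limit read from the data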;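 note: p53-null SaOS-2 cells with luciferase driven by a doxycycline-inducible promoter; compound on cells about two nights before reading with doxycycline added after day one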
* hit, by the source's call; ? = inconclusive; . = no result shown. In the library only some 9.4% were active in any assay of this set; here they are far more common.

SMILES | SKKanGAS inh | Lmaj promast | CSC inhib | Beta cell apopt | T cruzi inh | Mdm2 MdmX PPI | Mdm2 MdmX conf | others
COc1ccc(/C=C2\Oc3cc(OC(=O)N4CCOCC4)ccc3C2=O)cc1 | 5.7 | . | 1.2 | -8.3 | 0.0 | 14.9 | .
CCCCNC(=O)COC(=O)c1ccc(N(C)C)cc1 | -0.8 | -1.2 | -2.4 | -18.6 | -1.1 | 15.7 | .
COc1ccc(-c2cc(C(=O)N3CCN(c4ccccc4)CC3)c3ccccc3n2)cc1 | 26.5 | 1.5 | 63.1 | 5.0 | -5.0 | 37.5 | .
O=C(Nc1ccc(N2CCN(C(=O)c3ccccc3F)CC2)cc1)c1cncc(Br)c1 | 2.3 | . | 5.5 | -4.2 | 33.1 | 62.6* | 61.6* | Full FLuc ctr=20.6
Cn1nnnc1N=N/C(=N/Nc1ccccc1)c1ccccc1 | 14.9 | . | 70.1 | 125.9* | 27.3 | 86.1* | 85.2* | Full FLuc ctr=49.4*
Nc1nc(Cl)cc(N2CCC(c3cc(-c4ccc(Cl)cc4)n[nH]3)CC2)n1 | 21.4 | 99.7* | 70.2 | 104.0* | 58.2* | 83.9* | -0.9
COc1ccc(OCC(O)CN2CCN(CC(O)COc3ccc(OC)cc3)CC2)cc1 (centres undefined) | -1.0 | . | 2.2 | -8.1 | -8.2 | 6.0 | .
COc1ccc(C2CC(c3ccccc3)=NN2C(=O)COC(=O)c2cccc(O)c2)cc1 (centres undefined) | . | . | -1.8 | -0.3 | . | 54.9* | -7.2
COc1ccc(CN(C)C(=O)c2cc(-c3ccc(OC)c(OC)c3)nc3ccccc23)c(OC)c1 | 9.1 | . | 20.0 | -3.2 | 16.4 | 57.5* | 46.4* | Full FLuc ctr=100.7*
Cn1c2ccccc2c(=O)c2cc(C#CC3(O)CCCCC3)ccc21 | 21.8 | . | -0.7 | 9.3 | 4.8 | 69.0* | 52.8* | Full FLuc ctr=168.7*
CN(C)c1nnnn1-c1ccc(OC(F)(F)F)cc1 | 6.5 | -0.7 | -26.5 | 0.6 | -8.1 | 17.0 | .
CC(C)(C)c1cc(C(c2cccnc2)N2CCN(CCO)CC2)cc(C(C)(C)C)c1O (centres undefined) | -42.8 | 100.2* | 195.5* | 8.8 | 60.6* | 100.3* | 75.7* | Full FLuc ctr=58.4*
CN1C(=O)N(CC(=O)N2CCN(c3ncccn3)CC2)C(=O)C12CCCCC2 | . | . | . | . | . | 8.3 | .
O=C(CSc1cccc2cccnc12)N1CCCC1 | -2.1 | 47.9 | 17.8 | 54.2 | 60.8* | 66.3* | 3.5
CC(C)(C)OC(=O)NCc1ccc(NC(=O)c2nc[nH]c2C(=O)NCCNC(=O)c2[nH]cnc2C(=O)Nc2ccc(CNC(=O)OC(C)(C)C)cc2)cc1 | . | . | . | 81.2* | . | 74.1* | 23.8
O=C(CCCc1nc2ccccc2s1)NCc1cccnc1 | -12.8 | -3.4 | -1.8 | 2.3 | -20.3 | 2.4 | .
CC(C)(C)NC(=O)C(c1ccncc1)N(Cc1cccs1)C(=O)Cn1nnc(-c2ccc(F)cc2)n1 (centres undefined) | 5.3 | 14.8 | -5.3 | 25.3 | 1.8 | 52.8* | 43.5* | Full FLuc ctr=54.8*
Cc1cc(C)n(-c2cccc(CN3CCC(CO)(Cc4ccccc4)CC3)c2)n1 | -7.0 | 9.4 | 12.3 | -4.8 | 43.5 | 15.3 | .
Cc1nn(-c2ccccc2)c(N2CCCC2)c1/C=N/NC(=O)c1ccccc1O | 4.6 | 5.9 | 3.5 | 0.1 | -8.6 | 21.3 | .
CCOC(=O)c1cc(-c2ccccc2C)n(CC2CC(c3cccc([N+](=O)[O-])c3)=NO2)n1 (centres undefined) | . | . | 53.7 | -5.3 | . | 41.0 | .
CC1(C)CC(=O)C(C2C3=C(CC(C)(C)CC3=O)Oc3ccccc32)C(=O)C1 (centres undefined) | -5.4 | . | 2.5 | -7.3 | 0.5 | -0.4 | .
O=C(Nc1ccc(Oc2ccccc2)nc1)C1CCCCN1Cc1ccco1 (centres undefined) | 2.0 | . | 38.9 | 7.6 | -3.9 | 65.1* | 75.8* | Full FLuc ctr=68.2*
Nc1ncc(Br)cc1S(=O)(=O)Nc1ccccc1F | 5.1 | . | -5.6 | -1.4 | -3.5 | 18.4 | .
CCOC(=O)N1CCN(C(=O)c2sc3nc(-c4ccc(F)cc4)cn3c2C)CC1 | -3.2 | 0.6 | 1.1 | 2.9 | -2.0 | 1.8 | .
